According to ChEMBL document CHEMBL1629700, “Assessment of oritavancin serum protein binding across species” (Antimicrob Agents Chemother, 2010):
Converted amounts (≈) assume the structure as drawn.

What was measured:
[1] = test system: Staphylococcus aureus; experiment: Antibacterial activity against Staphylococcus aureus ATCC 29213 grown in CAMHB medium by broth microdilution method in presence of 95% rat serum ultrafiltrate; format: functional
Outline: (§1)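 Broth microdilution MIC run in a matrix of 95% pooled serum, or 95% serum ultrafiltrate (50 kDa cutoff filter, albumin excluded), plus 5% CAMHB. Drug dilution steps were arithmetic and prepared in CAMHB. Means came from 8 replicates per condition (mouse 4 to 8). Dog serum came from beagles.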

[2] = test system: Staphylococcus aureus; experiment: Antibacterial activity against Staphylococcus aureus ATCC 29213 grown in CAMHB medium by broth microdilution method; format: functional
Outline: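 MIC determined by broth microdilution under CLSI M7-A8 conditions in cation-adjusted Mueller-Hinton broth, using arithmetic drug dilution steps.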

[3] = test system: Serum; experiment: Protein binding in mouse serum by broth microdilution method; format: ADME, cell-free
Outline: (§2)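 Pooled serum (dog: beagle) and its ultrafiltrate (50 kDa cutoff, excludes albumin) were used. Broth microdilution MICs against S. aureus ATCC 29213 were read with arithmetic drug dilutions, made in CAMHB with 0.002% polysorbate-80, in 95% serum or 95% ultrafiltrate plus 5% CAMHB. % bound = (1 − mean MIC ultrafiltrate/mean MIC serum) × 100. Human, rat and dog used 8 replicates; mouse used 4–8.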

[4] = test system: Staphylococcus aureus; experiment: Ratio of MIC for Staphylococcus aureus ATCC 29213 grown in CAMHB medium in presence of 95% dog serum to MIC for Staphylococcus aureus ATCC 29213 in presence of 95% dog serum ultrafiltrate; format: functional
Outline: (§3)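 The fold increase is the mean arithmetic broth microdilution MIC in 95% serum (plus 5% CAMHB) divided by the mean MIC in 95% serum ultrafiltrate (plus 5% CAMHB). The ultrafiltrate was prepared with a 50 kDa cutoff that excludes albumin. Replicates were 8 per condition, or 4 to 8 for mouse. The same data give % bound = (1 − MIC ultrafiltrate/MIC serum) × 100.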

[5] = Protein binding in dog serum by broth microdilution method; format: ADME, cell-free, Canis lupus familiaris; conditions: read-out: PB (converted); outline: as §2
[6] = Protein binding in rat serum by broth microdilution method; format: ADME, cell-free; conditions: read-out: PB (converted); outline: as §2
[7] = test system: Staphylococcus aureus; experiment: Ratio of MIC for Staphylococcus aureus ATCC 29213 grown in CAMHB medium in presence of 95% rat serum to MIC for Staphylococcus aureus ATCC 29213 in presence of 95% rat serum ultrafiltrate; format: functional; outline: as §3
[8] = Protein binding in human serum by broth microdilution method; format: ADME, cell-free; conditions: read-out: PB (converted); outline: as §2
[9] = test system: Staphylococcus aureus; experiment: Ratio of MIC for Staphylococcus aureus ATCC 29213 grown in CAMHB medium in presence of 95% human serum to MIC for Staphylococcus aureus ATCC 29213 in presence of 95% human serum ultrafiltrate; format: functional; outline: as §3
[10] = test system: Staphylococcus aureus; experiment: Ratio of MIC for Staphylococcus aureus ATCC 29213 grown in CAMHB medium in presence of 95% mouse serum to MIC for Staphylococcus aureus ATCC 29213 in presence of 95% mouse serum ultrafiltrate; format: functional; outline: as §3
[11] = test system: Staphylococcus aureus; experiment: Antibacterial activity against Staphylococcus aureus ATCC 29213 grown in CAMHB medium by broth microdilution method in presence of 95% dog serum; format: functional; outline: as §1
[12] = test system: Staphylococcus aureus; experiment: Antibacterial activity against Staphylococcus aureus ATCC 29213 grown in CAMHB medium by broth microdilution method in presence of 95% human serum ultrafiltrate; format: functional; outline: as §1
[13] = test system: Staphylococcus aureus; experiment: Antibacterial activity against Staphylococcus aureus ATCC 29213 grown in CAMHB medium by broth microdilution method in presence of 95% rat serum; format: functional; outline: as §1
[14] = test system: Staphylococcus aureus; experiment: Antibacterial activity against Staphylococcus aureus ATCC 29213 grown in CAMHB medium by broth microdilution method in presence of 95% dog serum ultrafiltrate; format: functional; outline: as §1
[15] = test system: Staphylococcus aureus; experiment: Antibacterial activity against Staphylococcus aureus ATCC 29213 grown in CAMHB medium by broth microdilution method in presence of 95% mouse serum; format: functional; outline: as §1
[16] = test system: Staphylococcus aureus; experiment: Antibacterial activity against Staphylococcus aureus ATCC 29213 grown in CAMHB medium by broth microdilution method in presence of 95% human serum; format: functional; outline: as §1
[17] = test system: Staphylococcus aureus; experiment: Antibacterial activity against Staphylococcus aureus ATCC 29213 grown in CAMHB medium by broth microdilution method in presence of 95% mouse serum ultrafiltrate; format: functional; outline: as §1
[18] = test system: Staphylococcus aureus; experiment: Antibacterial activity against Staphylococcus aureus ATCC 29213 grown in CAMHB medium by broth microdilution method in presence of 0.002% polysorbate 80 and 95% human serum; format: functional
Outline: (§4)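 Broth microdilution with arithmetic drug dilutions prepared in CAMHB containing 0.002% polysorbate-80. Test medium was 95% pooled serum or 95% serum ultrafiltrate plus 5% CAMHB. Ultrafiltrate was made on 50 kDa cutoff ultrafilters, which exclude albumin. Means came from 8 replicates for human, rat and dog, and from 4 to 8 replicates for mouse.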

[19] = test system: Staphylococcus aureus; experiment: Antibacterial activity against Staphylococcus aureus ATCC 29213 grown in CAMHB medium by broth microdilution method in presence of 0.002% polysorbate 80 and 95% dog serum; format: functional; outline: as §4
[20] = Plasma protein binding in human by broth microdilution method; format: ADME, cell-free; conditions: read-out: PPB (converted)
[21] = test system: Staphylococcus aureus; experiment: Antibacterial activity against Staphylococcus aureus ATCC 29213 grown in CAMHB medium by broth microdilution method in presence of 0.002% polysorbate 80; format: functional
Outline: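 Broth microdilution per CLSI M7-A8 in cation-adjusted Mueller-Hinton broth with 0.002% polysorbate-80. Arithmetic dilution steps of 0.5 μg/ml from 3 to 1 μg/ml, 0.1 μg/ml from 1 to 0.3, 0.05 μg/ml from 0.3 to 0.1, and 0.01 μg/ml from 0.1 to 0.04 μg/ml. Mean of 8 replicates.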

[22] = test system: Staphylococcus aureus; experiment: Antibacterial activity against Staphylococcus aureus ATCC 29213 grown in CAMHB medium by broth microdilution method in presence of 0.002% polysorbate 80 and 95% dog serum ultrafiltrate; format: functional; outline: as §4
[23] = test system: Staphylococcus aureus; experiment: Antibacterial activity against Staphylococcus aureus ATCC 29213 grown in CAMHB medium by broth microdilution method in presence of 0.002% polysorbate 80 and 95% human serum ultrafiltrate; format: functional; outline: as §4
[24] = Plasma protein binding in human at 1 to 91 ug/ml by DCC adsorption method; format: ADME, cell-free; conditions: read-out: PB (converted)
[25] = test system: Staphylococcus aureus; experiment: Antibacterial activity against Staphylococcus aureus ATCC 29213 grown in CAMHB medium by broth microdilution method in presence of 0.002% polysorbate 80 and 95% mouse serum ultrafiltrate; format: functional; outline: as §4
[26] = test system: Staphylococcus aureus; experiment: Antibacterial activity against Staphylococcus aureus ATCC 29213 grown in CAMHB medium by broth microdilution method in presence of 0.002% polysorbate 80 and 95% rat serum ultrafiltrate; format: functional; outline: as §4
[27] = target: Albumin (Homo sapiens, UniProt P02768); experiment: Binding affinity to human serum albumin at 0.2 ug/ml; format: ADME
Sequence of Albumin (P02768 whole entry): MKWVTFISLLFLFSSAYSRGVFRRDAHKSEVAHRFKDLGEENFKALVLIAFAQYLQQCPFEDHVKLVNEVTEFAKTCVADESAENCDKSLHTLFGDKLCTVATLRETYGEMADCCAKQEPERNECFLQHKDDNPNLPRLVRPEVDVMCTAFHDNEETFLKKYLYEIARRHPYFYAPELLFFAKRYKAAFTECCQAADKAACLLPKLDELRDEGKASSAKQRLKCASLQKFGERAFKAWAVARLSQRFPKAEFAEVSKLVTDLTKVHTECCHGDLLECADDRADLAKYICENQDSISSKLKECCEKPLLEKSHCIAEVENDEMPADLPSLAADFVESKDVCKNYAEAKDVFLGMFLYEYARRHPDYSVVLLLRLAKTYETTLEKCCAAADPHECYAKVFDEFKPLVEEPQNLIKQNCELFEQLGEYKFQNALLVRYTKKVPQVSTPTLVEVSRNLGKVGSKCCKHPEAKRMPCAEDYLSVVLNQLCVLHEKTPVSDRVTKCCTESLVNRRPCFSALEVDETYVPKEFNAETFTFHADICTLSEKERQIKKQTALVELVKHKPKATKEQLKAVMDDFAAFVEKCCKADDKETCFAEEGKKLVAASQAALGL

[28] = test system: Staphylococcus aureus; experiment: Antibacterial activity against Staphylococcus aureus ATCC 29213 grown in CAMHB medium by broth microdilution method in presence of 0.002% polysorbate 80 and 95% mouse serum; format: functional; outline: as §4
[29] = Plasma protein binding in rat; format: ADME, cell-free; conditions: read-out: PPB
[30] = test system: Staphylococcus aureus; experiment: Antibacterial activity against Staphylococcus aureus ATCC 29213 grown in CAMHB medium by broth microdilution method in presence of 0.002% polysorbate 80 and 95% rat serum; format: functional; outline: as §4

Which results are given for `CO/N=C(\C(=O)N[C@@H]1C(=O)N2C(C(=O)O)=C(CSc3nc(=O)c(O)nn3C)CS[C@H]12)c1csc(N)n1` [CEFTRIAXONE]?
MIC [1]: 3.88 µg/mL; MIC [2]: 3.5 µg/mL (≈ 6.31 µM); Protein binding [3]: 37.5%; Ratio [4]: 1.3; fraction unbound [5]: 0.791; fraction unbound [6]: 0.66; Ratio [7]: 1.5; fraction unbound [8]: 0.074; Ratio [9]: 13.5; Ratio [10]: 1.6; MIC [11]: 1.38 µg/mL; MIC [12]: 2.88 µg/mL; MIC [13]: 5.88 µg/mL; MIC [14]: 1.09 µg/mL; MIC [15]: 6 µg/mL; MIC [16]: 38.8 µg/mL; MIC [17]: 3.75 µg/mL

For `CN[C@H](CC(C)C)C(=O)N[C@H]1C(=O)N[C@@H](CC(N)=O)C(=O)N[C@H]2C(=O)N[C@H]3C(=O)N[C@H](C(=O)N[C@H](C(=O)O)c4cc(O)cc(O)c4-c4cc3ccc4O)[C@H](O[C@H]3C[C@](C)(N)[C@@H](O)[C@H](C)O3)c3ccc(c(Cl)c3)Oc3cc2cc(c3O[C@@H]2O[C@H](CO)[C@@H](O)[C@H](O)[C@H]2O[C@H]2C[C@](C)(NCc3ccc(-c4ccc(Cl)cc4)cc3)[C@@H](O)[C@H](C)O2)Oc2ccc(cc2Cl)[C@H]1O` [ORITAVANCIN], which MIC [18] is on record?
The MIC was 0.775 µg/mL.

What about the MIC [19] of the same molecule?
Its MIC is 0.475 µg/mL.

And the fraction unbound [20]?
The fraction unbound was 0.125.

And the MIC [21]?
Its MIC is 0.08 µg/mL.

What about the Ratio [4] of the same molecule?
The Ratio was 7.8.

What about the Ratio [7] of the same molecule?
Its Ratio is 5.7.

What about the MIC [22] of the same molecule?
The MIC was 0.061 µg/mL.

What about the MIC [23] of the same molecule?
Its MIC is 0.14 µg/mL.

What about the Ratio [9] of the same molecule?
Its Ratio is 5.5.

What about the Ratio [10] of the same molecule?
The Ratio was 6.8.

What about the fraction unbound [24] of the same molecule?
Its fraction unbound is 0.143.

And the MIC [25]?
Its MIC is 0.079 µg/mL.

What about the MIC [26] of the same molecule?
Its MIC is 0.055 µg/mL.

What about the fraction unbound at 0.2 ug/ml [27] of the same molecule?
Its fraction unbound at 0.2 ug/ml is 0.21.

And the MIC [28]?
The MIC was 0.538 µg/mL.

What about the fraction unbound [29] of the same molecule?
The fraction unbound was less than 0.2.

What about the MIC [30] of the same molecule?
The MIC was 0.313 µg/mL.
